According to ChEMBL document CHEMBL1136924 (J Med Chem, 2009):
Calls of active or inactive are those of the source. The calls are words filed in the database; no cut-off is given here.

Assays:
[1] = Elimination half life in CD1 albino mouse plasma at 20 mg/kg, ip; assay type: ADME, organism-based; parameters: dose 20 mg/kg, route intraperitoneal; conditions: read-out: beta t1/2
How it was run: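 Male CD1 mice (25-30 g) given ip 5 or 20 mg/kg, killed at set times; trunk blood plasma and brain collected. Solid-phase C18 extraction with internal standard, HPLC-UV at 240 nm. Quantification limits about 0.25 nmol/mL plasma, 0.5 nmol/g brain. Three mice per point. Half-life 0.693/β; clearance dose·F/AUC.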

[2] = target: T1, 5-hydroxytryptamine receptor 3A (Cavia porcellus) (UniProt O70212); assay: Intrinsic activity at 5HT3 receptor in spontaneously beating guinea pig right atrium assessed as positive chronotropic potency relative to serotonin; conditions: Cardiac atrium
T1 sequence (whole entry): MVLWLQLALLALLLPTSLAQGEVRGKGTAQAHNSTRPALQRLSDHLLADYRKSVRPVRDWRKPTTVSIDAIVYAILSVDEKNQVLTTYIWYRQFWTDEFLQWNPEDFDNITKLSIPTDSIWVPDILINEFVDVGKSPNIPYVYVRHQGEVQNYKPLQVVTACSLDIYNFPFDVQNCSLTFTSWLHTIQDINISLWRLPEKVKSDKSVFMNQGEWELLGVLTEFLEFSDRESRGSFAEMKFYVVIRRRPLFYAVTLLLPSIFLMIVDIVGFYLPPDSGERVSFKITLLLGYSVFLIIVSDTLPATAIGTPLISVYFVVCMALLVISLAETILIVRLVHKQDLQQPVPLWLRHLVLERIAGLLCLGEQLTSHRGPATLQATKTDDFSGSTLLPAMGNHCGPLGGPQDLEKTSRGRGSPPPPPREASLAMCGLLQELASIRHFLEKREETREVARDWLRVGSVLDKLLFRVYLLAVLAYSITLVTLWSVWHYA
How it was run: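 Guinea pig left and right atria were hung in a 15 mL bath of PSS (pH 7.4, 95% O2-5% CO2, 35 °C) with ketanserin 1 µM. The right atrium beat spontaneously; the left was paced at 1 Hz. Cumulative doses (0.1-100 µM; DMSO ≤0.3%) were added after 45-60 min stabilization. Rate or isometric force was recorded. EC50 came from Probit analysis, n≥4. Intrinsic activity was taken relative to 5-HT.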

Rattus norvegicus = assay: Antagonist activity at 5HT3 receptor in urethane-anesthetized Sprague-Dawley rat assessed as reduction in 1-phenylbiguanide-induced bradycardia at 100 ug/kg, iv administered 5 mins before 1-phenylbiguanide challenge measured after 5 to 30 mins post-treatment by von Bezold-Jarisch reflex test; assay type: functional, organism-based

**Q.** Which results are given for `N[C@@H](CN1CCN(c2nc3cc(F)ccc3n3cccc23)CC1)C(=O)O`?
**A.** half-life [1]: 53 min; Intrinsic activity [2]: 0.81; Activity (Rattus norvegicus): Active
